A selection: hits, their analogues and other compounds. The true share with any hit is near 1.8%.
Plk1 PBD FP – blocks phosphopeptide binding to human Plk1 polo box domain; P53350; Plk1 PBD phosphopeptide binding, fluorescence polarization; inhibition, %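 (tested at about 20 µM)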; hit rate 0.13% among 97,000; in the data active = inhibition above about 34%, passing the limit was not always enough
EphB4 ephrin blk – EphB4-ephrin-B2 interaction antagonism | EphB4 LBD / TNYL-RAW-Alexa532 peptide, fluorescence polarization | AID 720 | inhibition, % at 7 µM | hit rate 0.15% among 97,000;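 active = inhibition above the screen-wide mean inhibition plus 3 SD, cut at about 15% in these data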
LYP inh 2 – inhibitors of human LYP (PTPN22) phosphatase; Q9Y2R2; recombinant LYP catalytic domain, DiFMUP fluorescence; inhibition, % at 2 µM; hit rate 0.21% among 96,000;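 active = inhibition at 2 µM at or above a set limit, the screen mean plus 3 SD, cut at about 24% in these data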
Target sequence (Q9Y2R2 whole entry, looked up, the tested form may be a part): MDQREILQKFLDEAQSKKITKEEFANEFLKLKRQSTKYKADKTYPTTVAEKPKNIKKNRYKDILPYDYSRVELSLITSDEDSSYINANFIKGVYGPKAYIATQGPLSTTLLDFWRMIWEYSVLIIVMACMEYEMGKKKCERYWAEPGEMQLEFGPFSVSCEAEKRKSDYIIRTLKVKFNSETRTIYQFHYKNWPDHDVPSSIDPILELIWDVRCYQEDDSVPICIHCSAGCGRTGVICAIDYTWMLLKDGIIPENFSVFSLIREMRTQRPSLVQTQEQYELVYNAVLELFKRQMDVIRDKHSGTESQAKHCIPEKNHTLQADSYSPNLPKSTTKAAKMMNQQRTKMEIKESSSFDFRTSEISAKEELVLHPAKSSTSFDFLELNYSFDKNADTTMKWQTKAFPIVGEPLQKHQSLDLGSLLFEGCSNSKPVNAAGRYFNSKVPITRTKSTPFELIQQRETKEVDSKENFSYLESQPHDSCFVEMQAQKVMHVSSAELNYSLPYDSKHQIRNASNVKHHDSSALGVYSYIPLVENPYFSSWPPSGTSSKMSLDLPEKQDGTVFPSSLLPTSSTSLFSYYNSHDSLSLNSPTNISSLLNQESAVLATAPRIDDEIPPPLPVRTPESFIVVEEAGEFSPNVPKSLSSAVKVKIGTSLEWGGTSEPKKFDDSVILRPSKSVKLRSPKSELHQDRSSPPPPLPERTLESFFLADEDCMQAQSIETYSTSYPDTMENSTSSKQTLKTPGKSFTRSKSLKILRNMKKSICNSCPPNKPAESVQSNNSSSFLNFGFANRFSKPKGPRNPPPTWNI
LYP act – activators of human LYP (PTPN22) phosphatase; Q9Y2R2; recombinant LYP, DiFMUP fluorescence; 0 = plate median, 100 = signal doubled; activation, % at 2 µM; hit rate 0.11% among 96,000; AID 697;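 active = activation at 2 µM above a set limit, the mean plus 5 SD, cut at about 37% in these data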
Rev-RRE block – disrupts HIV-1 Rev binding to RRE RNA. P05866. Rev peptide-RRE RNA binding, FRET. inhibition, % at 8 µM. hit rate 0.79% among 97,000;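 active = inhibition above the screen-wide mean plus 3 SD, cut at about 35% in these data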
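Assay system: Labelled RRE RNA duplex and labelled Rev peptide | Times: 5 min preincubation and 15 min binding, 25 °C | Detection: FRET, ex 480 nm, em 540 and 671 nm | Evaluation: % inhibition of FRET ratio versus controls | Benchmarks: DMSO wells as 0% and neomycin B wells as 100% inhibition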
PLK1 inh – inhibitors of human PLK1 kinase; P53350; recombinant PLK1 kinase, TR-FRET peptide phosphorylation; inhibition, % at 10 µM; hit rate 0.53% among 97,000;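 active = inhibition of 50% or more in the single-concentration screen; inactive = inhibition below 50%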
PLK1 inh conf – confirmation of human PLK1 kinase inhibitors; shares compounds with PLK1 inh; hit rate 20% among 210; inhibition, % at 10 µM; recombinant PLK1 kinase, TR-FRET peptide phosphorylation;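 active = inhibition at or above 50% in each of two repeat confirmation tests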
Plk1 interf – counter-screen for Plk1 inhibitors: compound assay interference; shares compounds with PLK1 inh; Plk1 TR-FRET assay interference, compound added post-reaction; inhibition (interference), % at 10 µM; 210 tested, under 10 active;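 active = both duplicate runs show 50% or greater inhibition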
A number is an active result; - = inactive; . = not tested or not shown; [ ] = remark or other dose.

SMILES	Plk1 PBD FP	EphB4 ephrin blk	LYP inh 2	LYP act	Rev-RRE block	PLK1 inh	PLK1 inh conf	Plk1 interf
CCCCCC(C)n1[nH]c(=O)c2c(C)cc(C)nc21 (stereo not drawn)	-	-	.	.	-	86	-	-
CCOc1ccc(NC(=O)NCCCN2CCCC2)cc1	-	-	-	-	-	-	.	.
CN=C(NC#N)SCC(=O)c1ccc(Cl)cc1Cl	-	-	-	-	-	62	.	.
Oc1c(CN2CCCCC2)cc(COCc2ccccc2)c2cccnc12	-	20	-	-	-	-	.	.
COc1ccc(OCc2nnc3n2N=C(c2ccc(C)cc2)CS3)cc1	-	-	.	.	-	72	-	-
CCCOc1ccccc1NC(=O)c1ccc(N)cc1	-	-	-	-	-	-	.	.
COc1ccc(-c2cc(C(=O)O)c3c(C)nn(-c4ccccn4)c3n2)cc1	-	-	-	-	-	-	.	.
Cc1cc2oc(=O)cc(CN3CCc4ccccc43)c2cc1Cl	-	-	-	-	-	-	.	.
Cc1nc(-c2ccc3c(c2)OCO3)cs1	-	-	-	-	-	-	.	.
Cc1cc(C(=O)CN2C(=O)NC3(CCCCC3)C2=O)c(C)n1Cc1ccc2c(c1)OCO2	-	-	-	-	-	-	.	.
Cc1oc2ncnc(N)c2c1C	-	-	-	-	-	76	68	-
CC(=O)c1cc(C#N)c(SCc2ccccc2)nc1C	-	-	-	-	-	-	.	.
CSC1=C(C#N)C(c2ccc(C(C)C)cc2)CC(=O)N1 (stereo not drawn)	-	-	.	.	-	66	.	.
O=C(CSc1ncn[nH]1)N(C1CCCCC1)C1CCCCC1	-	-	-	-	-	-	.	.
O=S1(=O)CCN2C=Nc3sc4c(c3C2=N1)CCCC4	-	-	-	-	-	-	.	.
CCOC(=O)CC(=O)CSc1nc2c(C)c(C)ccc2cc1C	-	-	24	-	-	-	.	.
O=C(NCCN1C(=O)C2C3C=CC(C3)C2C1=O)Nc1ccc(Br)cc1 (stereo not drawn)	-	-	.	.	-	72	-	-
O=C(CSCc1ccc(Br)cc1)N1CCOCC1	-	-	-	-	-	-	.	.
CCCCn1c2nc3ccccc3nc2c2c(=O)n(CCC)cnc21	-	-	-	-	-	-	.	.
Cc1ccc(N2C(=O)C3C(C2=O)C(C(=O)c2ccc(Cl)cc2)N2CCCC32)cc1 (stereo not drawn)	-	-	-	-	62	-	.	.
O=C(c1ccc(F)cc1)N1CCN(c2cc(=O)[nH]nc2-c2ccccc2)CC1	-	-	-	-	-	125	-	-
N#CC(c1cccc(C(F)(F)F)c1)(c1ncc(C(F)(F)F)cc1Cl)N1CCOCC1 (stereo not drawn)	-	-	40	-	-	-	.	.
N#Cc1c(-c2ccc3c(c2)OCO3)csc1N	-	-	-	-	-	72	66	-
Cc1cc(C)c(C#N)c(SCC(=O)c2ccc(Cl)cc2Cl)n1	-	-	-	-	-	-	.	.
CCc1c(C)sc(NC(=O)CC#N)c1C#N	-	-	-	-	37	-	.	.
SMILES	Plk1 PBD FP	EphB4 ephrin blk	LYP inh 2	LYP act	Rev-RRE block	PLK1 inh	PLK1 inh conf	Plk1 interf
COc1ccc(OCc2nnc3n2N=C(c2ccc(OC)cc2)CS3)cc1	-	-	.	.	-	83	-	-
CC(=O)c1c(N2CCN(c3cccc(Cl)c3)CC2)nc(=S)n(-c2ccccc2)c1C	-	-	-	-	-	-	.	.
COCCn1c(C)cc(C(=O)CSc2nnc3ccccn23)c1C	-	-	.	.	-	72	-	-
COc1ccc(CCNC(=O)c2cnn3c(C(F)F)cc(C)nc23)cc1OC	-	-	-	-	-	-	.	.
COc1ccc(/C=C/c2ccncc2)cc1	-	-	-	-	-	-	.	.
COc1ccc(CSc2nnc(C)n2N)cc1	-	-	-	-	47	-	.	.
CC(=O)c1cccc(-n2c(CCC(=O)O)ccc2-c2cccs2)c1	-	-	-	-	-	-	.	.
C#CCn1c(=NC(=O)c2ccc(Br)s2)sc2cccc(OC)c21	-	-	-	-	-	-	.	.
Cn1cnnc1SCC(=O)c1ccc2c(c1)OCCO2	-	-	-	-	-	-	.	.
COCCCNC(=O)c1cccn2c(=O)c3cc4ccccc4cc3nc12	-	-	43	-	80[fluorescence artefact?]	-	.	.
Cc1[nH]c2ccccc2c1C(=O)CSc1nc2ccccc2c(=O)n1CCCN1CCOCC1	-	-	-	-	-	-	.	.
Cc1ccccc1-c1nc(CS(=O)CC(=O)NCc2ccccc2)c(C)o1 (stereo not drawn)	-	-	.	.	-	79	-	-
O=C(NCc1ccc2c(c1)OCO2)c1cccc(C(=O)NCc2ccc3c(c2)OCO3)c1	-	-	-	-	-	-	.	.
CCOC(=O)c1c(-c2ccncc2)csc1N	-	-	-	-	-	70	66	-
Cc1ccc2c(c1)/C(=N/OC(=O)c1ccc(F)cc1)CCS2	-	-	-	-	-	124	-	-
N#CC1=C(N)Oc2n[nH]c(-c3cccs3)c2C1c1ccco1 (stereo not drawn)	-	-	-	-	60	-	.	.
CC(C)CCN1C(=O)c2ccc(C(=O)OCn3nnc4ccccc4c3=O)cc2C1=O	-	-	-	-	-	-	.	.
CCOCCCNC(=O)c1cn(C)c2ccc(S(=O)(=O)N(C)C3CCCCC3)cc2c1=O	-	-	-	-	-	-	.	.
CCOC(=O)C1CCN(C(=O)CN(c2ccc(OC)cc2)S(=O)(=O)c2c(C)noc2C)CC1	-	-	-	-	-	-	.	.
CCSc1nnc(NC(=O)C(C)C)s1	-	-	.	.	-	71	-	-
O=C(Nc1ccc(-n2nncc2-c2ccco2)cc1)c1cc2ccccc2oc1=O	-	-	-	-	-	-	.	.
CCC(C(=O)NC(C)(C)C)N(C(=O)Cn1nnc(-c2ccccc2F)n1)c1cccc2c1CCCC2 (stereo not drawn)	-	-	-	-	-	-	.	.
CC1CCN(c2ncnc3c2cnn3-c2ccccc2)CC1	-	-	.	.	-	75	-	-
CCn1c(SCC(=O)N2c3ccccc3Sc3ccc(Cl)cc32)nc2c1c(=O)n(C)c(=O)n2C	-	-	-	-	-	-	.	.
CCCC(=O)Nc1sc(C)c(-c2ccc(C(C)CC)cc2)c1C#N (stereo not drawn)	-	-	-	-	-	-	.	.
O=C(CSCc1ccc(F)cc1)N1CCOCC1	-	-	-	-	-	115	-	-
CON(C)c1nc(NCC(C)C)nc(OCC#N)n1	-	-	-	-	-	-	.	.
C=C(C)Cn1c(SCC(=O)O)nc2c1c(=O)[nH]c(=O)n2C	-	-	-	-	-	-	.	.
